{
  "source": "paper PMC9662946",
  "about": "(Clinical Cancer Research, 2022)",
  "key": {"advanced solid tumors": {"test_system": "advanced solid tumors", "test": "Tumor response by RECIST 1.1", "type": "in vivo, human", "procedure,_shortened": "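Imaging at baseline and every 6 weeks (every 12 weeks for mCRPC) until discontinuation or consent withdrawal. Patients with measurable disease were classed as complete response, partial response, stable disease or progressive disease under RECIST 1.1. Results were summarised descriptively, with percent change from baseline in target lesions.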"}, "[1]": {"test": "Plasma pharmacokinetics of AZD8186 and metabolite M1", "type": "in vivo, human", "details": "for Effect of the combination partner on the PK of AZD8186 (Cmax, AUC): drug–drug interaction analysis versus AZD8186 monotherapy"}, "[2]": {"test_system": "patients with advanced solid tumors", "test": "Phase I safety and tolerability: AEs, SAEs, DLTs", "type": "in vivo, human"}, "[3]": {"test_system": "pAKT (S473), pAKT (T308), pGSK3β", "test": "PD biomarkers of PI3Kβ inhibition in platelet-rich plasma", "type": "in vivo, human", "details": "pooled 60-mg and 120-mg BID monotherapy cohorts"}, "PI3Kβ": {"test_system": "PI3Kβ", "details": "cited from earlier work"}, "pAKT (S473) and pPRAS40": {"test_system": "pAKT (S473) and pPRAS40", "test": "IHC of paired tumor biopsies", "type": "in vivo, human", "details": "six patients, 120-mg BID monotherapy dose expansion", "procedure,_shortened": "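Paired fresh biopsies from patients with PTEN-deficient/mutated mCRPC or TNBC, taken at screening and in week 2 after ≥3 consecutive dosing days (preferably 2–4 h post-dose; days 11 or 12 on 5:2, days 11–14 continuous). IHC for pAKT (S473) and pPRAS40 on three non-consecutive sections. Digital image analysis scored membranous pAKT and cytosolic pPRAS40 intensity as H-scores, with percent change from baseline.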"}, "[4]": {"details": "non-prostate cancer, dose finding"}, "[5]": {"details": "combined with AZD8186, dose expansion"}, "[6]": {"details": "combined with AZD8186, dose finding"}},
  "note": "“Also recorded” adds a separate entry of the source.",
  "data": [
    {"smiles": "C[C@@H](Nc1cc(F)cc(F)c1)c1cc(C(=O)N(C)C)cc2c(=O)cc(N3CCOCC3)oc12", "note": "[AZD8186, (R)-8-(1-(3,5-difluorophenylamino)ethyl)-N,N-dimethyl-2-morpholino-4-oxo-4H-chromene-6-carboxamide]", "values": [
      {"measurement": "Duration of RECIST 1.1 partial response", "setting": "advanced solid tumors; dose finding", "result": 372, "unit": "days"},
      {"measurement": "RECIST 1.1 best objective response stable disease, patients", "setting": "advanced solid tumors; [4]", "result": 38.9, "unit": "%"},
      {"measurement": "RECIST 1.1 disease progression, patients", "setting": "advanced solid tumors; [4]", "result": 55.6, "unit": "%"},
      {"measurement": "RECIST 1.1 confirmed partial response, patients", "setting": "advanced solid tumors; non-prostate cancer, dose finding (120-mg BID; 2:5)", "result": 5.6, "unit": "%"},
      {"measurement": "RECIST 1.1 disease progression, patients", "setting": "advanced solid tumors; prostate cancer, dose expansion", "result": 25.0, "unit": "%"},
      {"measurement": "RECIST 1.1 best objective response stable disease, patients", "setting": "advanced solid tumors; prostate cancer, dose finding", "result": 37.5, "unit": "%"},
      {"measurement": "RECIST 1.1 disease progression, patients", "setting": "advanced solid tumors; prostate cancer, dose finding", "result": 62.5, "unit": "%"},
      {"measurement": "half-life", "setting": "[1]; human, plasma, oral, terminal elimination half-life, overall range, after a single dose", "result": "84 to 828", "unit": "min"},
      {"measurement": "Effect on the PK of abiraterone acetate", "setting": "[1]; in vivo", "result": "little effect"},
      {"measurement": "Cmax and AUC versus dose", "setting": "[1]; single- and multiple-dose administration", "result": "dose proportional; also recorded: increased with dose"},
      {"measurement": "Any AE", "setting": "[2]; dose expansion", "result": "19 (95.0) n (%)"},
      {"measurement": "Any AE causally related to AZD8186 only", "setting": "[2]; dose expansion", "result": "11 (55.0) n (%)"},
      {"measurement": "Any AE leading to discontinuation of AZD8186", "setting": "[2]; dose expansion", "result": "1 (5.0) n (%)"},
      {"measurement": "Any AE leading to dose modification of AZD8186", "setting": "[2]; dose expansion", "result": "0 n (%)"},
      {"measurement": "Any SAE (including deaths)", "setting": "[2]; dose expansion", "result": "4 (20.0) n (%)"},
      {"measurement": "Any SAE (including deaths), causally related to AZD8186 only", "setting": "[2]; dose expansion", "result": "2 (10.0) n (%)"},
      {"measurement": "Any SAE causing discontinuation of AZD8186", "setting": "[2]; dose expansion", "result": "0 n (%)"},
      {"measurement": "Any SAE causing discontinuation of AZD8186, causally related to AZD8186 only", "setting": "[2]; dose expansion", "result": "0 n (%)"},
      {"measurement": "Any grade ≥3 AE", "setting": "[2]; dose expansion", "result": "8 (40.0) n (%)"},
      {"measurement": "Any grade ≥3 AE causally related to AZD8186 only", "setting": "[2]; dose expansion", "result": "3 (15.0) n (%)"},
      {"measurement": "Death", "setting": "[2]; dose expansion", "result": "0 n (%)"},
      {"measurement": "Death causally related to AZD8186 only", "setting": "[2]; dose expansion", "result": "0 n (%)"},
      {"measurement": "Dose interruption of AZD8186, patients", "setting": "[2]; dose expansion", "result": 35.0, "unit": "%"},
      {"measurement": "Dose reduction of AZD8186, patients", "setting": "[2]; dose expansion", "result": "No dose reductions"},
      {"measurement": "Anemia, grade ≥3 causally related AE, patients", "setting": "[2]; dose finding", "result": 4.8, "unit": "%"},
      {"measurement": "Any AE", "setting": "[2]; dose finding", "result": "63 (100.0) n (%)"},
      {"measurement": "Any AE causally related to AZD8186 only", "setting": "[2]; dose finding", "result": "55 (87.3) n (%)"},
      {"measurement": "Any AE leading to discontinuation of AZD8186", "setting": "[2]; dose finding", "result": "11 (17.5) n (%)"},
      {"measurement": "Any AE leading to dose modification of AZD8186", "setting": "[2]; dose finding", "result": "10 (15.9) n (%)"},
      {"measurement": "Any SAE (including deaths)", "setting": "[2]; dose finding", "result": "23 (36.5) n (%)"},
      {"measurement": "Any SAE (including deaths), causally related to AZD8186 only", "setting": "[2]; dose finding", "result": "10 (15.9) n (%)"},
      {"measurement": "Any SAE causing discontinuation of AZD8186", "setting": "[2]; dose finding", "result": "6 (9.5) n (%)"},
      {"measurement": "Any SAE causing discontinuation of AZD8186, causally related to AZD8186 only", "setting": "[2]; dose finding", "result": "5 (7.9) n (%)"},
      {"measurement": "Any grade ≥3 AE", "setting": "[2]; dose finding", "result": "39 (61.9) n (%)"},
      {"measurement": "Any grade ≥3 AE causally related to AZD8186 only", "setting": "[2]; dose finding", "result": "20 (31.7) n (%)"},
      {"measurement": "Aspartate aminotransferase increase, grade ≥3 causally related AE, patients", "setting": "[2]; dose finding", "result": 4.8, "unit": "%"},
      {"measurement": "Colitis, grade ≥3 causally related AE, patients", "setting": "[2]; dose finding", "result": 4.8, "unit": "%"},
      {"measurement": "Death", "setting": "[2]; dose finding", "result": "0 n (%)"},
      {"measurement": "Death causally related to AZD8186 only", "setting": "[2]; dose finding", "result": "0 n (%)"},
      {"measurement": "Diarrhea, AE causally related to AZD8186, patients", "setting": "[2]; dose finding", "result": 41.3, "unit": "%"},
      {"measurement": "Fatigue, AE causally related to AZD8186, patients", "setting": "[2]; dose finding", "result": 22.2, "unit": "%"},
      {"measurement": "Hypophosphatemia, grade ≥3 causally related AE, patients", "setting": "[2]; dose finding", "result": 4.8, "unit": "%"},
      {"measurement": "Maculo-papular rash, grade ≥3 causally related AE, patients", "setting": "[2]; dose finding", "result": 4.8, "unit": "%"},
      {"measurement": "Nausea, AE causally related to AZD8186, patients", "setting": "[2]; dose finding", "result": 27.0, "unit": "%"},
      {"measurement": "Vomiting, AE causally related to AZD8186, patients", "setting": "[2]; dose finding", "result": 23.8, "unit": "%"},
      {"measurement": "Dose interruption of AZD8186, patients", "setting": "[2]; dose finding, whole arm", "result": 49.2, "unit": "%"},
      {"measurement": "Dose interruption of AZD8186 related to AEs, patients", "setting": "[2]; dose finding, whole arm", "result": 38.1, "unit": "%"},
      {"measurement": "Dose reduction of AZD8186, patients", "setting": "[2]; dose finding, whole arm", "result": 17.5, "unit": "%"},
      {"measurement": "Tolerability", "setting": "[2]; monotherapy dose expansion, 60-mg BID (5:2) and 120-mg BID (continuous)", "result": "well tolerated"},
      {"measurement": "Patients who experienced a DLT", "setting": "[2]; monotherapy dose finding, 53 evaluable for DLTs", "result": 7.5, "unit": "%"},
      {"measurement": "pAKT (S473), pAKT (T308), and pGSK3β in platelet-rich plasma", "setting": "[3]", "result": "Substantial reductions"},
      {"measurement": "IC50", "setting": "PI3Kβ", "result": 4, "unit": "nM"},
      {"measurement": "Patients with substantial reduction in pAKT (S473) membrane fraction", "setting": "pAKT (S473) and pPRAS40", "result": "all six patients"},
      {"measurement": "Patients with substantial reduction in pPRAS40", "setting": "pAKT (S473) and pPRAS40", "result": "five of the six patients"}
    ]},
    {"smiles": "CC(=O)O[C@H]1CC[C@@]2(C)C(=CC[C@@H]3[C@@H]2CC[C@]2(C)C(c4cccnc4)=CC[C@@H]32)C1", "note": "[Abiraterone acetate, abiraterone acetate, reference compound]", "values": [
      {"measurement": "Effect of the combination partner on the PK of AZD8186 (Cmax, AUC)", "setting": "[1]", "result": "little or no effect"},
      {"measurement": "Dose interruption of the combination partner, patients", "setting": "[2]; [5]", "result": 72.2, "unit": "%"},
      {"measurement": "Dose reduction of the combination partner, patients", "setting": "[2]; [5]", "result": 33.3, "unit": "%"},
      {"measurement": "Dose interruption of the combination partner, patients", "setting": "[2]; [6]", "result": 56.3, "unit": "%"},
      {"measurement": "Dose reduction of the combination partner, patients", "setting": "[2]; [6]", "result": 18.8, "unit": "%"}
    ]},
    {"smiles": "CNC(=O)c1cccc(-c2ccc3c(N4CCOC[C@@H]4C)nc(N4CCOC[C@@H]4C)nc3n2)c1", "note": "[Vistusertib, vistusertib, reference compound]", "values": [
      {"measurement": "Effect of the combination partner on the PK of AZD8186 (Cmax, AUC)", "setting": "[1]", "result": "not affected"},
      {"measurement": "Dose interruption of the combination partner, patients", "setting": "[2]; [6]", "result": 60.0, "unit": "%"},
      {"measurement": "Dose reduction of the combination partner, patients", "setting": "[2]; [6]", "result": 23.3, "unit": "%"}
    ]},
    {"smiles": "C[C@]12C=CC(=O)C=C1CC[C@@H]1[C@@H]2C(=O)C[C@@]2(C)[C@H]1CC[C@]2(O)C(=O)CO", "note": "[prednisone, reference compound]", "values": [
      {"measurement": "Dose interruption of the combination partner, patients", "setting": "[2]; [5]", "result": 77.8, "unit": "%"},
      {"measurement": "Dose reduction of the combination partner, patients", "setting": "[2]; [5]", "result": 22.2, "unit": "%"},
      {"measurement": "Dose interruption of the combination partner, patients", "setting": "[2]; [6]", "result": 56.3, "unit": "%"},
      {"measurement": "Dose reduction of the combination partner, patients", "setting": "[2]; [6]", "result": 18.8, "unit": "%"}
    ]}
  ]
}
